Source: PubChem BioAssay (several laboratories)
Sampled rows, rich in hits. Any-hit rate of the full collection: about 3.4%.
HMGR II inh – blocks class II HMG-CoA reductase of Enterococcus faecalis; purified E. faecalis HMGR, NADPH absorbance 340 nm kinetic; inhibition, % at 10 µM; 190,000 compounds, 0.41% hits;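 active = inhibition above a set limit, the median over all tested compounds plus 3 SD, cut at about 9.5% in these data; inconclusive = no clear call, values can overlap the other calls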;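 note: enzyme runs in reverse so mevalonate oxidation gives rising NADPH absorbance; 0% = complete reaction with DMSO and 100% = background rate lacking mevalonate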
Wee1 degr inh – inhibitors of human Wee1 degradation. AID 1321. reporter increase, % at 5 µM. P30291. 220,000 compounds, 1.2% hits. HeLa Luc-Wee1K328M stability, luciferase luminescence; 100% = proteasome inhibitor MG132 effect;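 active = activation above the mean of all tested compounds plus 3 SD, set per screening run, cut at about 8.8% in these data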;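 note: cells exposed to compound for 20 h before luminescence read; 0% = DMSO alone and 100% = MG132 at 30 µM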
Runt-CBFb FRET – blocks binding of human RUNX1 Runt domain to CBFb; Q01196+Q13951; Cerulean-Runt/Venus-CBFb FRET ratio 530/480, 1 h; inhibition, % at 20 µM; 220,000 compounds, 0.46% hits;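 active = inhibition over about 50% at 20 µM in the single-dose screen, limit read from the data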;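 note: 0% = DMSO wells and 100% = excess unlabeled CBFb competitor control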
Target sequence (Q01196 whole entry, looked up, the tested form may be a part): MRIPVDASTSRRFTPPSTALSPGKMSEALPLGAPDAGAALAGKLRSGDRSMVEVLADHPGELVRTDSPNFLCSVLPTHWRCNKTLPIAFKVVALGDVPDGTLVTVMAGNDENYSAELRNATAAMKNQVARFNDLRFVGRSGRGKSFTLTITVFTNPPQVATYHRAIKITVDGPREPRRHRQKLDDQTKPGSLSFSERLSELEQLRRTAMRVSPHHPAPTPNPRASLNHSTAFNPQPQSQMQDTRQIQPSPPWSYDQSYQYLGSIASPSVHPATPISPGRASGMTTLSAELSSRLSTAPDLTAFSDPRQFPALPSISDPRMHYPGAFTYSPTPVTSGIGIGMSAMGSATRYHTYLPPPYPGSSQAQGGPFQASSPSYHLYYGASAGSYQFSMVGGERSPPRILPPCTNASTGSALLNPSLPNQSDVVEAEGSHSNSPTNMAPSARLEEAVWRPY
Target sequence (Q13951 whole entry, looked up, the tested form may be a part): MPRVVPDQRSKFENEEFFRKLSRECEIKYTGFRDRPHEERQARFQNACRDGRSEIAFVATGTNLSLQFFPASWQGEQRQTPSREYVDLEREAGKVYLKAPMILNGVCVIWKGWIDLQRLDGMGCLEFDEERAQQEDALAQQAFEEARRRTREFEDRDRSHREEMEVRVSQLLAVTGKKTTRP
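Assay system: Cerulean-tagged RUNX1 Runt domain (FRET donor) fusion protein / Amount: 100 nM each of Venus-CBFb and Cerulean-Runt domain / Medium: Tris buffer pH 7.5 with salts and BSA / Also added: Venus-CBFb 100 nM / Schedule: 1 h complex formation plus 1 h compound treatment, room temperature / Signal: FRET fluorescence / Read-out: loss of energy transfer signal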
PHOSPHO1 block – blocks human PHOSPHO1 phosphatase activity; recombinant PHOSPHO1, absorbance phosphatase assay; 290,000 compounds, 1.1% hits; Q8TCT1; inhibition, % at 13.3 µM; in the data active = inhibition above about 60%
RanGTP-Impb inh – inhibitors of RanGTP-importin-beta interaction, primary screen, biochemical, FRET, CFP-Ran, YFP-importin-beta, homogeneous | cell-free CFP-Ran/YFP-importin-beta FRET ratio | inhibition, % (concentration not given with the values) | 300,000 compounds, 1.1% hits | AID 2216;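 active = more than half of the replicate wells show a fall in the fluorescence ratio signal beyond about 16%, limit read from the data, passing the limit was not always enough; inconclusive = exactly half of the replicate wells pass the set limit; inactive = fewer than half of replicates pass the limit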;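 note: 0% = DMSO wells and 100% = Ran loaded with GDP instead of GTP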
Runt-SMMHC FRET – inhibitors of human RUNX1 Runt domain binding to CBFb-SMMHC. inhibition, % at 20 µM. 220,000 compounds, 0.74% hits. Cerulean-Runt/Venus-CBFb-SMMHC FRET ratio 530/480, 1 h;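 active = mean inhibition across duplicate retests at 20 µM reaching about 50%, limit read from the data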;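 note: 0% = DMSO wells and 100% = wells with excess untagged CBFb-SMMHC; inhibitors lower the FRET ratio by blocking Runt binding to CBFb-SMMHC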
* = called active by the depositor; ? = inconclusive; / = no result shown.

SMILES	HMGR II inh	Wee1 degr inh	Runt-CBFb FRET	PHOSPHO1 block	RanGTP-Impb inh	Runt-SMMHC FRET
O=C(Nc1nnc(-c2ccc3c(c2)CCCC3)o1)c1c(F)cccc1F	10*	-2	2	16	3	1
CSCCc1nc(SCC(=O)Nc2nnc(C)s2)[nH]c1C	-5	0	0	68*	1	-2
CCN(CC(=O)Nc1ccc(C)c(F)c1)CC(=O)NC(C)C	-3	2	0	19	-1	-2
COC(=O)C1CCN(Cc2cc(=O)oc3cc(OC)ccc23)CC1	-4	2	0	-57	4	4
Cc1noc(C)c1S(=O)(=O)Nc1ccc(C(C)C)cc1	/	/	/	44	-1	/
COC(=O)Cc1c(C)c2ccc(O)c(CN3CCCC(C)C3)c2oc1=O (centres undefined)	3	1	98*	-1	22*	112*
CCN1CCc2c(sc(NC(=O)c3ccc(S(=O)(=O)N(CC)c4ccccc4)cc3)c2C(N)=O)C1	/	/	/	56	72*	/
COCC(=O)n1nc(-c2ccccc2)nc1NCc1cccs1	-6	14*	0	42	/	0
COc1ccc(C2CCN(CC(=O)N(C)C)CC2O)cc1 (centres undefined)	-3	-1	-1	53	2	-1
N#C/C(=C/c1ccc(-c2ccccc2)o1)c1nc(-c2cccs2)cs1	6	0	-23	-15	/	-159
Cc1cc(=O)oc2cc3c(cc12)OCO3	/	/	/	34	?	/
CCOCC(=O)OCC(=O)Nc1cc(OC)c([N+](=O)[O-])cc1C	21*	-3	1	22	2	2
CC(c1ccc(O)cc1)(c1ccc(O)cc1)c1ccc(CCBr)cc1	/	/	/	38	1	/
OCCCNC(=S)Nc1ccc(Br)cc1Cl	/	8.9*	-1	6	-1	1
CCN(CC)S(=O)(=O)c1ccc(N2CCOCC2)c(NC(=O)c2cccc3ccccc23)c1	5	-2	-2	-4	5	-2
CN1CCN(C(=O)C2=C[C@@H](c3ccc(Br)cc3)C[C@@H](OCc3ccc(CO)cc3)O2)CC1	-2	9.8*	1	12	-1	0
O=C(c1cc(Cl)ccc1Cl)N1CCN(c2ccccn2)CC1	-9	-1	2	10	3	-1
Cc1ccc2cc3c(NC(=O)c4ccco4)nn(CC(C)C)c3nc2c1	0	3	17	-28	39*	35
CN(C)S(=O)(=O)c1ccc(S(=O)(=O)Nc2ccc3c(c2)oc2ccccc23)cc1	4	-3	-3	-11	1	1
O=C1CSC(=S)N1c1cccnc1	-4	-1	16	98*	-1	2
CCOc1ccc(Cn2c(=O)oc3ccc(C)cc32)cc1OC	-2	-2	-4	-2	-2	2
Cc1ccc(-c2noc(CSc3nnc(Cc4ccccc4)n3-c3ccc(Cl)cc3)n2)cc1	18*	-3	-10	15	1	-5
Cc1cc(C)c(C(=O)Cn2nc(C(=O)O)c3ccccc3c2=O)cc1C	/	-2	-2	24	2	1
O=C(Nc1ccc2c(c1)OCO2)C1CC(c2cccc(Br)c2)=NO1 (centres undefined)	/	/	/	-18	1	/
COc1ccccc1-c1cc(C(=O)NC(C)C)no1	2	3	-2	60*	3	3
SMILES	HMGR II inh	Wee1 degr inh	Runt-CBFb FRET	PHOSPHO1 block	RanGTP-Impb inh	Runt-SMMHC FRET
CCCc1nn(C)c2c(=O)[nH]c(-c3cc(S(=O)(=O)N(CCO)CCO)ccc3OCC)nc12	/	-1	3	63*	4	-1
C1CCC(C(CC2CCCCN2)C2CCCCC2)CC1 (centres undefined)	10*	-1	-2	-6	0	4
O=C(Nc1nnc(-c2ccc3c(c2)CCCC3)o1)c1ccc(Cl)cc1Cl	-10	-3	0	-18	4	-1
CCn1c2ccccc2c2cc(N=C3SC(CC(=O)Nc4ccccc4)C(=O)N3C)ccc21 (centres undefined)	-6	17*	0	28	0	-1
COc1ccc(NC(=O)C2CCCN2C(=O)NCc2ccccc2)cc1 (centres undefined)	0	-2	2	16	2	-1
CC1CN(c2ccc(Cl)nn2)CC(C)O1 (centres undefined)	-2	0	0	-8	-2	-6
COc1cc(C2NC(=O)NC(c3ccccc3)=C2C(C)=O)cc(Cl)c1OCC(=O)O (centres undefined)	14*	3	-2	-7	-2	-2
Cc1ccc2cccnc2c1NC(=S)NC(=O)c1ccccc1	-2	0	9	69*	2	-2
C=CCN(CC=C)CCCOc1ccc(C)cc1OC	3	4	-1	30	6	-2
CCc1c(C)c2cc(Cl)c(O)c(CN(C)C)c2oc1=O	0	1	92*	28	39*	92*
COc1ccc(NC(=O)Nc2ccccn2)cc1OC	/	0	-1	24	27*	-4
CCOC(=O)C1(C)/C(=N/Nc2cccc(Cl)c2)C(=O)C(=O)N1c1ccccc1 (centres undefined)	1	-1	0	0	-4	-6
COc1ccc(-c2nnc3ccc(SCC(=O)Nc4cc(C)on4)nn23)cc1OC	-1	-1	-1	-11	2	-2
COCC(C)NC(=O)CCc1nnc(C2(c3ccc(Cl)cc3)CCC2)o1 (centres undefined)	-2	8.9*	-1	28	-2	75
CCOc1cc(-c2c(C#N)c(N)nc3c2CCc2ccccc2-3)ccc1O	-4	-3	-3	-12	0	7
C=CCCC(=O)Nc1nc(C)c(-c2csc(Nc3ccccc3OC)n2)s1	-3	1	9	77*	?	2
Cc1ccc2cc(COC(=O)c3ccncc3)c(=O)[nH]c2c1	-5	-1	-4	86*	-3	-3
Cc1cccc(C(=O)NCC(=O)OCCOc2ccccc2Cl)c1	/	/	/	/	1	/
CC(C)Cn1c(-c2csc3ccccc23)n[nH]c1=S	5	-2	4	106*	3	10
Fc1ccccc1-c1nc2ccccc2[nH]1	-2	2	0	3	-2	-8
COc1ccc(NC(=O)N2CCCC2C(=O)NC2CCCC2)cc1 (centres undefined)	/	/	/	30	6	/
Cc1cccc(Nc2nnc(SC/C(O)=C(\C#N)c3nc4ccccc4[nH]3)s2)c1C	1	3	13	-4	26*	47
O=C(O)c1ccc(Cl)c(NCc2cccnc2)c1	/	/	/	15	?	/
O=C(c1cccc(N2CCCC2=O)c1)N1CCN(c2cccc(Cl)c2)CC1	/	/	/	37	4	/
